SENP7 inh – SENP7 protease inhibitors, primary screen, biochemical, luminescence, uHTS; Sentrin-specific protease 7 (Homo sapiens), Q9BQF6; recombinant SENP7, Z-RLRGG-aminoluciferin luminescence, 40 min; inhibition, % at 5 µM; hit rate 1.5% among 330,000; AID 434973, 2010;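 active = inhibition above about 50% at the single test dose, limit read from the data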;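 note: plate controls were DMSO with enzyme for no effect and no enzyme buffer wells for full effect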
Target sequence (Q9BQF6 706-1050 limits assumed): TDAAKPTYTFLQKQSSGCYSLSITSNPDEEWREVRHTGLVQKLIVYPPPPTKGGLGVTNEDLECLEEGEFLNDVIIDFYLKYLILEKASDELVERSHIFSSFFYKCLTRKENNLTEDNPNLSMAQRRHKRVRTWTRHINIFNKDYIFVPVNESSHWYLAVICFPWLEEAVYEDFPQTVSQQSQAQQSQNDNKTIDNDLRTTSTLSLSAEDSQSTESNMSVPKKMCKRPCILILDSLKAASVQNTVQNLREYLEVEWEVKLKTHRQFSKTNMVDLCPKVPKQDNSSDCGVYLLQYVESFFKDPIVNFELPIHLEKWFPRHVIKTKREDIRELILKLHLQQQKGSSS
SENP1 inh – human SENP1 catalytic domain inhibitors, primary screen, biochemical, FRET, uHTS. recombinant SENP1 catalytic domain, CyPet-SUMO1-YPet FRET cleavage. AID 624204, 2012. hit rate 0.21% among 360,000. inhibition, % at 10 µM;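 active = inhibition at least 30% at 10 µM, raw YFP signal under a set limit, fluorescence ratio 0.5 to 1.5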;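 note: 0% = enzyme with DMSO and 100% = no enzyme wells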
Target sequence (Q9P0U3 419-644 limits assumed): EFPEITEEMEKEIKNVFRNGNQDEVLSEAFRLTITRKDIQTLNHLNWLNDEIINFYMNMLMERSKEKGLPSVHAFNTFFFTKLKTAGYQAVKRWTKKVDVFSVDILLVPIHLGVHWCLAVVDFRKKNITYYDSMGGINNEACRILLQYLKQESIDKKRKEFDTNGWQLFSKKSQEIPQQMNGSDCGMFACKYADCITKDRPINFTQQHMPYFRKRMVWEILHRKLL
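system = hSENP1 catalytic domain, recombinant | reagent = SFCypet-SUMO1-SFYpet substrate at 25 nM | doses = one dose per compound, 10 µM, 0.5% DMSO | incubation = enzyme reaction for 50 min at room temperature, dark | measured by = FRET, CFP and YFP emission | controls = no-enzyme low, enzyme-DMSO high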
SENP6 block – SENP6 protease inhibitors, primary screen, biochemical, luminescence, uHTS. hit rate 1.8% among 330,000. Recombinant SENP6 catalytic domain, aminoluciferin luminescence. inhibition, % at 10 µM;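 active = inhibition above about 50% at the single tested dose, limit read from the data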;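 note: plate controls were DMSO wells with enzyme for no effect and DMSO wells lacking enzyme for full effect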
SENP8 block-1 – SENP8 protease inhibitors, primary screen, biochemical, luminescence; inhibition, % at 10 µM; purified SENP8, Z-RLRGG-aminoluciferin cleavage; Sentrin-specific protease 8 (Homo sapiens), Q96LD8; AID 2540, 2010; hit rate 1.2% among 330,000; in the data active = inhibition above about 50%
SENP8 block-2 – human SENP8 protease inhibitors, primary screen, biochemical, fluorescence, Nedd8 protein substrate, uHTS | Sentrin-specific protease 8 (Homo sapiens), Q96LD8 | recombinant SENP8 | inhibition, % at 20 µM | hit rate 0.64% among 360,000 | AID 602440, 2012; in the data active = inhibition mostly above about 40%, no sharp cut-off; inactive = mostly below about 27%
Starred values were filed as active, the others as inactive. Rows were chosen to be rich in hits. Some 2.5% of all compounds tested hit in one or more screens of this group.

`O=[N+]([O-])c1ccccc1N=Nc1ccc(O)cc1` gave SENP7 inh 2, SENP1 inh 2, SENP6 block 33, SENP8 block-1 15 and SENP8 block-2 34.
COCCCNC(=O)c1ccccc1Oc1ccccc1 was read as SENP7 inh 0, SENP1 inh 1, SENP6 block -1, SENP8 block-1 3 and SENP8 block-2 13.
For CCOC(=O)c1c2c(n(C)c1COC)C(=O)C(=O)c1ccc(Br)cc1-2 the results were SENP7 inh 95*, SENP6 block 96* and SENP8 block-1 97*.
COc1ccc(/C=C/c2nnc(NC(C)=O)s2)cc1 was read as SENP7 inh 40, SENP1 inh -75, SENP6 block 37, SENP8 block-1 38 and SENP8 block-2 -442.
N/C(=N\NC(=O)c1cccs1)c1cc2cc(Cl)ccc2oc1=O was read as SENP7 inh 4, SENP1 inh 0, SENP6 block 9, SENP8 block-1 3 and SENP8 block-2 -1.
CC1C(=O)Nc2ccccc2N1C(=O)C1CC1 (stereo not given) was read as SENP7 inh 4, SENP1 inh 0, SENP6 block 7, SENP8 block-1 5 and SENP8 block-2 38.
Screening Cc1ccc(C(=O)N2CCN(c3ccc(NC(=O)c4cc(C)cc(C)c4)cc3)CC2)cc1 returned SENP7 inh 10, SENP1 inh 0, SENP6 block -13, SENP8 block-1 -11 and SENP8 block-2 8.
`CC1=NN(c2ccccc2)C(=O)/C1=C\c1cc(C)n(C)c1C` gave SENP7 inh -2, SENP1 inh 5, SENP6 block 15, SENP8 block-1 3 and SENP8 block-2 44*.
Screening CCN1CCN(c2cc(N3CCN(C(=O)c4ccco4)CC3)c3c4c(onc24)-c2ccccc2C3=O)CC1 returned SENP7 inh 3, SENP1 inh 11, SENP6 block 10, SENP8 block-1 3 and SENP8 block-2 68*.
Screening Cc1ccc(NC2C(=O)NC(=O)NC2=O)cc1 returned SENP1 inh 0 and SENP8 block-2 72*.
`Cc1occc1C(=O)N/N=C/c1ccc(OCc2ccccc2)cc1` gave SENP7 inh 90*, SENP1 inh 3, SENP6 block 90*, SENP8 block-1 80* and SENP8 block-2 16.
N#C/C(=C\c1ccc(O)c(O)c1)C(=O)c1ccc(O)c(O)c1 was read as SENP7 inh 45, SENP1 inh 3, SENP6 block 83*, SENP8 block-1 81* and SENP8 block-2 11.
Screening O=C(Nc1ccc(OCc2ccccc2)cc1)Nc1cccnc1 returned SENP7 inh -11, SENP1 inh 1, SENP6 block 1, SENP8 block-1 -16 and SENP8 block-2 20.
Screening COc1cccc(N=Nc2c(N)[nH]n3c(=O)cc(-c4ccccc4)nc23)c1 returned SENP7 inh 12, SENP1 inh 1, SENP6 block 23, SENP8 block-1 16 and SENP8 block-2 65*.
Cc1nn(-c2ccccc2)c(C)c1/C=N/NC(=O)CSc1nnc(SCc2ccccc2Cl)s1 was read as SENP7 inh 27, SENP1 inh 1, SENP6 block 71*, SENP8 block-1 61* and SENP8 block-2 5.
`CCc1ccc(-c2csc(NC(=O)Oc3ccccc3)n2)cc1` gave SENP7 inh -4, SENP1 inh 0, SENP6 block 19, SENP8 block-1 -3 and SENP8 block-2 -1.
Screening Cc1ccc(C#CC[N+]2(C)CCCCC2)cc1 returned SENP7 inh 5, SENP1 inh 5, SENP6 block -10, SENP8 block-1 5 and SENP8 block-2 8.
`CC1(C)Cc2c(sc3nc(=S)[nH]c(N)c23)CO1` gave SENP7 inh -13, SENP6 block 6 and SENP8 block-1 -2.
Screening C#CCN1C=CC(=O)[C@@H](OC(=O)Nc2ccc(C)cc2)[C@H]1c1ccccc1Br returned SENP1 inh -1 and SENP8 block-2 -14.
CCCNCc1cc(OC)c(OCc2ccccc2)cc1Br was read as SENP7 inh -4, SENP1 inh 2, SENP6 block -2, SENP8 block-1 -11 and SENP8 block-2 9.
`CC1=NN(c2ccccc2)C(=O)/C1=C\C=C1/N(C)c2ccccc2C1(C)C` gave SENP7 inh 5, SENP1 inh 48*, SENP6 block 12, SENP8 block-1 0 and SENP8 block-2 47*.
For Cn1c(N)c(C(=O)COC(=O)CSc2ccc(Cl)cc2)c(=O)n(C)c1=O the results were SENP7 inh 1, SENP1 inh 2, SENP6 block -13, SENP8 block-1 -5 and SENP8 block-2 14.
For O=c1c(N=Nc2ccccc2)c[nH]n1-c1ccccc1 the results were SENP1 inh 3 and SENP8 block-2 54*.
`CN1CCN(c2ccc(NC(=O)c3ccc(Br)o3)cc2)CC1` gave SENP7 inh 47, SENP1 inh -2, SENP6 block 57*, SENP8 block-1 33 and SENP8 block-2 5.
Screening CC(Nc1ccccc1)c1cc(Cl)ccc1O (stereo not given) returned SENP7 inh 1, SENP1 inh 1, SENP6 block -5, SENP8 block-1 -4 and SENP8 block-2 25.
O=C1NC2=C(CCc3ccccc32)C(c2ccccc2)N1 (stereo not given) was read as SENP7 inh 73*, SENP1 inh -11, SENP6 block 95*, SENP8 block-1 87* and SENP8 block-2 -167.
Cc1ccc(S(=O)(=O)C(C#N)c2nc3ccccc3nc2N2CCCC2)cc1 (stereo not given) was read as SENP7 inh 42, SENP1 inh -18, SENP6 block 73*, SENP8 block-1 77* and SENP8 block-2 inactive.
`Cc1cc(O)c2c(c1)C(=O)[C@@]13Oc4c5c(c(O)c6c(O)cc(C)cc46)C(=O)C[C@H](O)[C@H]5[C@@H]1[C@@H](O)CC(=O)C3=C2O` gave SENP1 inh 33* and SENP8 block-2 -4.
COC(=O)c1ccc(Cn2nnc3ccccc32)cc1 was read as SENP7 inh -6, SENP1 inh 1, SENP6 block -6, SENP8 block-1 -6 and SENP8 block-2 6.
For Cc1ccc(CNc2ccc3c(c2)ncn3C(C)C)cc1 the results were SENP7 inh -5, SENP1 inh 0, SENP6 block 3, SENP8 block-1 -10 and SENP8 block-2 -203.
COc1[nH]c(/N=C/c2ccccc2)c(C#N)c1C#N was read as SENP7 inh -9, SENP1 inh 70*, SENP6 block -17, SENP8 block-1 -1 and SENP8 block-2 -34.
